Experimental data published in ChEMBL document CHEMBL1135391, “Anti-Helicobacter pylori agents. 5. 2-(Substituted guanidino)-4-arylthiazoles and aryloxazole analogues” (2002).
≈ marks a conversion by molar mass, not a printed value. Each block holds one compound with its values, some of them ahead of it.

Tests used:
Helicobacter pylori [1] = test: Minimum inhibitory concentration required to inhibit macroscopic colonial growth of Helicobacter pylori; ranges from (6.25-25); assay type: functional
Method in brief: (§1)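 Agar dilution against 10 H. pylori strains (8001, 8003, 8004, 8007, 8008, 8009, 8011, 9005, FP1530, FP1532). Strains precultured 3 days at 37 °C on Brucella agar with 3% horse serum and 2% starch, then adjusted to McFarland No. 1. A 10²-fold dilution was spotted onto Brucella agar with 7% lysed horse blood and 2-fold drug dilutions. Plates incubated 3 days at 37 °C under 10% CO2. MIC is the lowest concentration preventing visible colonies; mean and range span the 10 strains.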

Cavia porcellus [2] = species: Cavia porcellus; test: Inhibition of histamine-stimulated chronotropic response in isolated guinea pig right atrium at 1*10e-6 g/mL; assay type: functional, Cardiac atrium
Method in brief: (§2)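 Guinea pig atrial strip in Thyrode solution at 30 °C, gassed with 95% O2-5% CO2, initial tension 0.3-0.6 g. Beating rate recorded. Histamine hydrochloride 1 × 10⁻⁶ g/mL was given first. After washout, test compound at 1 × 10⁻⁶ g/mL was added 30 min later. Percent inhibition compares histamine-induced rate increases before and 30 min after compound.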

Rattus norvegicus [3] = test: Inhibition of histamine-stimulated gastric acid secretion in lumen-perfused stomach of anesthetized rats after 1 mg/kg iv administration; assay type: functional
Method in brief: (§3)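 Male Sprague-Dawley rats, about 250 g, fasted 24 h and anesthetized with urethane 1.25 g/kg ip. Stomach lumen perfused with saline, perfusate titrated with 25 mM NaOH. Acid secretion was driven by iv histamine infusion at 3 mg/kg/h. At plateau, compound 1 mg/kg iv. Read-out is maximal inhibition of acid output, n = 2.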

Helicobacter pylori [4] = test: Minimum inhibitory concentration required to inhibit macroscopic colonial growth of Helicobacter pylori; ranges from (0.2-1.56); assay type: functional; method in brief: as §1
Helicobacter pylori [5] = test: Minimum inhibitory concentration required to inhibit macroscopic colonial growth of Helicobacter pylori; assay type: functional; method in brief: as §1
Helicobacter pylori [6] = test: Minimum inhibitory concentration required to inhibit macroscopic colonial growth of Helicobacter pylori; ranges from (1.56-12.5); assay type: functional; method in brief: as §1
Helicobacter pylori [7] = test: Minimum inhibitory concentration required to inhibit macroscopic colonial growth of Helicobacter pylori; ranges from (3.13-12.5); assay type: functional; method in brief: as §1
Cavia porcellus [8] = species: Cavia porcellus; test: Inhibition of histamine-stimulated chronotropic response in isolated guinea pig right atrium at 1*10e-4 g/mL; assay type: functional, Cardiac atrium
Helicobacter pylori [9] = test: Minimum inhibitory concentration required to inhibit macroscopic colonial growth of Helicobacter pylori; ranges from (0.1-0.78); assay type: functional; method in brief: as §1
Helicobacter pylori [10] = test: Minimum inhibitory concentration required to inhibit macroscopic colonial growth of Helicobacter pylori; ranges from (3.13-[…]); assay type: functional; method in brief: as §1
Helicobacter pylori [11] = test: Minimum inhibitory concentration required to inhibit macroscopic colonial growth of Helicobacter pylori; ranges from (3.13-6.25); assay type: functional; method in brief: as §1
Helicobacter pylori [12] = test: Minimum inhibitory concentration required to inhibit macroscopic colonial growth of Helicobacter pylori ranges from (6.25-12.5); assay type: functional; method in brief: as §1
Helicobacter pylori [13] = test: Minimum inhibitory concentration required to inhibit macroscopic colonial growth of Helicobacter pylori; ranges from (0.025-0.1); assay type: functional; method in brief: as §1
Helicobacter pylori [14] = test: Minimum inhibitory concentration required to inhibit macroscopic colonial growth of Helicobacter pylori;ranges from (0.10-0.78); assay type: functional; method in brief: as §1
Helicobacter pylori [15] = test: microbe, parasite or virus in culture
Helicobacter pylori [16] = test: Minimum inhibitory concentration required to inhibit macroscopic colonial growth of Helicobacter pylori; ranges from (0.78-1.56); assay type: functional; method in brief: as §1
Helicobacter pylori [17] = test: Minimum inhibitory concentration required to inhibit macroscopic colonial growth of Helicobacter pylori; ranges from (0.78-6.25); assay type: functional; method in brief: as §1
Helicobacter pylori [18] = test: Minimum inhibitory concentration required to inhibit macroscopic colonial growth of Helicobacter pylori; ranges from (0.025-0.39); assay type: functional; method in brief: as §1
Helicobacter pylori [19] = test: Minimum inhibitory concentration required to inhibit macroscopic colonial growth of Helicobacter pylori; ranges from (0.00625-0.1); assay type: functional; method in brief: as §1
Helicobacter pylori [20] = test: Minimum inhibitory concentration required to inhibit macroscopic colonial growth of Helicobacter pylori; ranges from(1.56-25); assay type: functional; method in brief: as §1
Helicobacter pylori [21] = test: Minimum inhibitory concentration required to inhibit macroscopic colonial growth of Helicobacter pylori; ranges from (0.39-6.25); assay type: functional; method in brief: as §1
Helicobacter pylori [22] = test: Minimum inhibitory concentration required to inhibit macroscopic colonial growth of Helicobacter pylori; ranges from (0.05-0.2); assay type: functional; method in brief: as §1
Helicobacter pylori [23] = test: Minimum inhibitory concentration required to inhibit macroscopic colonial growth of Helicobacter pylori;ranges from (0.003-0.025); assay type: functional; method in brief: as §1
Helicobacter pylori [24] = test: Minimum inhibitory concentration required to inhibit macroscopic colonial growth of Helicobacter pylori; ranges from (0.0125-0.1); assay type: functional; method in brief: as §1
Helicobacter pylori [25] = test: Minimum inhibitory concentration required to inhibit macroscopic colonial growth of Helicobacter pylori; ranges from (0.2-0.78); assay type: functional; method in brief: as §1
Helicobacter pylori [26] = test: Minimum inhibitory concentration required to inhibit macroscopic colonial growth of Helicobacter pylori; ranges from ([…]-6.25); assay type: functional; method in brief: as §1
Rattus norvegicus [27] = test: Inhibition of histamine-stimulated gastric acid secretion in lumen-perfused stomach of anesthetized rats; assay type: functional; method in brief: as §3
Cavia porcellus [28] = species: Cavia porcellus; test: Inhibition of histamine-stimulated chronotropic response in isolated guinea pig right atrium; assay type: functional, Cardiac atrium; method in brief: as §2
Helicobacter pylori [29] = test: Minimum inhibitory concentration required to inhibit macroscopic colonial growth of Helicobacter pylori; ranges from (0.2-3.13); assay type: functional; method in brief: as §1

Compound: CC(=O)NCc1cccc(-c2csc(NC(=N)NCC(F)(F)F)n2)n1
MIC (Helicobacter pylori [1]): 13.4 µg/mL (≈ 36 µM)

Compound: CCCC/N=C(\N)Nc1nc(-c2ccc(CNC(C)=O)s2)cs1
Inhibition (Cavia porcellus [8]): <10%
MIC (Helicobacter pylori [9]): 0.32 µg/mL (≈ 0.91 µM)

Compound: CCCC/N=C(\N)Nc1nc(-c2ccc(CNC(C)=O)o2)co1
Inhibition (Cavia porcellus [2]): 82%
inhibition in vivo at 1 mg/kg (Rattus norvegicus [3]): 51%
MIC (Helicobacter pylori [1]): 19.3 µg/mL (≈ 60.4 µM)

Compound: C/N=C(\N)Nc1nc(-c2cccc(CNC(C)=O)n2)cs1
MIC (Helicobacter pylori [10]): 5.1 µg/mL (≈ 16.8 µM)

Compound: COCC/N=C(\N)Nc1nc(-c2cccc(CNC(C)=O)n2)cs1
MIC (Helicobacter pylori [7]): 6.7 µg/mL (≈ 19.2 µM)

Compound: BISMUTH SUBCITRATE
MIC (Helicobacter pylori [5]): 18 µg/mL

Compound: CCCC/N=C(\N)Nc1nc(-c2ccnc(CNC(C)=O)n2)cs1
MIC (Helicobacter pylori [11]): 4.1 µg/mL (≈ 11.8 µM)
Inhibition (Cavia porcellus [2]): <10%

Compound: COc1ccccc1CC/N=C(\N)Nc1nc(-c2c[nH]c(CNC(C)=O)n2)cs1
MIC (Helicobacter pylori [12]): 10.2 µg/mL (≈ 24.7 µM)

Compound: COc1ccccc1CC/N=C(\N)Nc1nc(-c2cc(CNC(C)=O)on2)cs1
MIC (Helicobacter pylori [11]): 4.4 µg/mL (≈ 10.6 µM)
Inhibition (Cavia porcellus [2]): <10%

Compound: COc1ccccc1CC/N=C(\N)Nc1nc(-c2cccc(CNC(C)=O)n2)cs1
MIC (Helicobacter pylori [13]): 0.037 µg/mL (≈ 0.0872 µM)
Inhibition (Cavia porcellus [2]): 78%
inhibition in vivo at 1 mg/kg (Rattus norvegicus [3]): 65%

Compound: CN/C(=N\CCSCc1nc[nH]c1C)NC#N [CIMETIDINE]
MIC (Helicobacter pylori [15]): 1130 µg/mL (≈ 4480 µM)
Inhibition (Cavia porcellus [2]): 43%
inhibition in vivo at 1 mg/kg (Rattus norvegicus [3]): 53%

Compound: CSCC/N=C(\N)Nc1nc(-c2cccc(CNC(C)=O)n2)cs1
MIC (Helicobacter pylori [16]): 1.1 µg/mL (≈ 3.02 µM)

Compound: CCC/N=C(\N)Nc1nc(-c2cccc(CNC(C)=O)n2)cs1
MIC (Helicobacter pylori [17]): 2.9 µg/mL (≈ 8.72 µM)

Compound: CC1(C)S[C@@H]2[C@H](NC(=O)[C@H](N)c3ccc(O)cc3)C(=O)N2[C@H]1C(=O)O [AMOXICILLIN]
MIC (Helicobacter pylori [19]): 0.021 µg/mL (≈ 0.0575 µM)

Compound: CCCC/N=C(\N)Nc1nc(-c2cccc(CNC(C)=O)c2)co1
MIC (Helicobacter pylori [21]): 1.92 µg/mL (≈ 5.83 µM)
Inhibition (Cavia porcellus [2]): 93%
inhibition in vivo at 1 mg/kg (Rattus norvegicus [3]): 60%

Compound: CC(=O)NCc1cccc(-c2csc(N/C(N)=N/CCC(C)C)n2)n1
MIC (Helicobacter pylori [22]): 0.1 µg/mL (≈ 0.277 µM)
Inhibition (Cavia porcellus [2]): 80%
inhibition in vivo at 1 mg/kg (Rattus norvegicus [3]): 86%

Compound: COc1ccccc1CC/N=C(\N)Nc1nc(-c2ccc(CNC(C)=O)s2)cs1
MIC (Helicobacter pylori [23]): 0.0065 µg/mL (≈ 0.0151 µM)
Inhibition (Cavia porcellus [8]): <10%

Compound: COc1ccccc1CC/N=C(\N)Nc1nc(-c2csc(CNC(C)=O)n2)cs1
Inhibition (Cavia porcellus [2]): 30%
MIC (Helicobacter pylori [24]): 0.043 µg/mL (≈ 0.0999 µM)
inhibition in vivo at 1 mg/kg (Rattus norvegicus [3]): 23%

Compound: CCCC/N=C(\N)Nc1nc(-c2cccc(CNC(C)=O)n2)cs1
Inhibition (Cavia porcellus [2]): 100%
inhibition in vivo at 1 mg/kg (Rattus norvegicus [3]): 76%
MIC (Helicobacter pylori [4]): 0.59 µg/mL (≈ 1.7 µM)

Compound: CC(=O)NCc1cccc(-c2csc(N/C(N)=N/CCN(C)C)n2)n1
MIC (Helicobacter pylori [5]): > 100 µg/mL

Compound: COc1ccc(CC/N=C(\N)Nc2nc(-c3cccc(CNC(C)=O)n3)cs2)cc1
Inhibition (Cavia porcellus [2]): 24%
MIC (Helicobacter pylori [25]): 0.42 µg/mL (≈ 0.989 µM)
inhibition in vivo at 1 mg/kg (Rattus norvegicus [3]): 18%

Compound: CC(=O)NCc1cccc(-c2csc(NC(=N)NCCc3ccccc3)n2)n1
MIC (Helicobacter pylori [22]): 0.1 µg/mL (≈ 0.253 µM)
Inhibition (Cavia porcellus [2]): 71%
Inhibition (Rattus norvegicus [3]): 50%

Compound: CNC(=C[N+](=O)[O-])NCCSCc1ccc(CN(C)C)o1 [RANITIDINE]
Inhibition (Rattus norvegicus [27]): 72%
MIC (Helicobacter pylori [5]): > 1600 µg/mL
Inhibition (Cavia porcellus [28]): 44%

The next lines start with results.

MIC (Helicobacter pylori [4]): 0.52 µg/mL (≈ 1.48 µM)
Compound: CCCC/N=C(\N)Nc1nc(-c2csc(CNC(C)=O)n2)cs1
Inhibition (Cavia porcellus [2]): 85%
inhibition in vivo at 1 mg/kg (Rattus norvegicus [3]): 50%

MIC (Helicobacter pylori [5]): 0.057 µg/mL (≈ 0.0762 µM)
Compound: CC[C@H]1OC(=O)[C@H](C)[C@@H](O[C@H]2C[C@@](C)(OC)[C@@H](O)[C@H](C)O2)[C@H](C)[C@@H](O[C@@H]2O[C@H](C)C[C@H](N(C)C)[C@H]2O)[C@](C)(OC)C[C@@H](C)C(=O)[C@H](C)[C@@H](O)[C@]1(C)O [CLARITHROMYCIN]

MIC (Helicobacter pylori [6]): 4.7 µg/mL (≈ 14.8 µM)
Compound: CC/N=C(\N)Nc1nc(-c2cccc(CNC(C)=O)n2)cs1

MIC (Helicobacter pylori [7]): 10.9 µg/mL (≈ 32.3 µM)
Compound: CCCC/N=C(\N)Nc1nc(-c2nc(CNC(C)=O)no2)cs1
Inhibition (Cavia porcellus [2]): <10%

MIC (Helicobacter pylori [1]): 11.5 µg/mL (≈ 30.6 µM)
Compound: CC(=O)NCC/N=C(\N)Nc1nc(-c2cccc(CNC(C)=O)n2)cs1

MIC (Helicobacter pylori [14]): 0.3 µg/mL (≈ 0.736 µM)
Compound: COc1ccccc1CC/N=C(\N)Nc1nc(-c2cccc(CNC(C)=O)c2)co1
Inhibition (Cavia porcellus [2]): 65%
inhibition in vivo at 1 mg/kg (Rattus norvegicus [3]): 40%

MIC (Helicobacter pylori [18]): 0.14 µg/mL (≈ 0.33 µM)
Compound: COc1cccc(CC/N=C(\N)Nc2nc(-c3cccc(CNC(C)=O)n3)cs2)c1
Inhibition (Cavia porcellus [2]): 83%
inhibition in vivo at 1 mg/kg (Rattus norvegicus [3]): 68%

MIC (Helicobacter pylori [20]): 5.4 µg/mL (≈ 31.6 µM)
Compound: Cc1ncc([N+](=O)[O-])n1CCO [METRONIDAZOLE]

MIC (Helicobacter pylori [26]): 3.9 µg/mL (≈ 11.8 µM)
Compound: CCCC/N=C(\N)Nc1nc(-c2cccc(CNC(C)=O)n2)co1
Inhibition (Cavia porcellus [2]): 81%
inhibition in vivo at 1 mg/kg (Rattus norvegicus [3]): 92%

MIC (Helicobacter pylori [29]): 1.1 µg/mL (≈ 2.65 µM)
Compound: COc1ccccc1CC/N=C(\N)Nc1nc(-c2ncc(CNC(C)=O)o2)cs1
Inhibition (Cavia porcellus [2]): 37%
inhibition in vivo at 1 mg/kg (Rattus norvegicus [3]): 50%
